From ChEMBL document CHEMBL1147076, “Antitumor activity of MLN8054, an orally active small-molecule inhibitor of Aurora A kinase” (Proc Natl Acad Sci U S A, 2007)
Calls of active or inactive are those of the source. The calls are words filed in the database; no cut-off is given here.

Key:
[1] = test system: PC-3; experiment: Cell cycle arrest in human PC3 cells by accumulation at S phase at 1 uM after 24 hrs by flow cytometry relative to control; format: functional
Method in brief: (§1)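 DNA content profiles by flow cytometry of PC-3 prostate tumor cells exposed to drug diluted in DMSO for 24 or 48 h. Phase distribution was compared with DMSO-treated control cells.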

[2] = molecular target: Ephrin type-B receptor 3 (Homo sapiens) (UniProt P54753); experiment: Activity of human EphB3 kinase at 1 uM
[3] = molecular target: MAP kinase-activated protein kinase 3 (Homo sapiens) (UniProt Q16644); experiment: Activity of human MAPKAP-K3 kinase at 1 uM
[4] = molecular target: Serine/threonine-protein kinase NLK (Homo sapiens) (UniProt Q9UBE8); experiment: Activity of human NLK kinase at 1 uM
Method in brief: (§2)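 Single-point screen in a 226-kinase panel run by an outside service. Test compound at 1 μM with ATP at 10 μM in every assay. Other assay conditions are not given.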

[5] = test system: PC-3; experiment: Cell cycle arrest in human PC3 cells by accumulation at G1 phase at 1 uM after 48 hrs by flow cytometry relative to control; format: functional; method in brief: as §1
[6] = molecular target: Rho-associated protein kinase 2 (Homo sapiens) (UniProt O75116); experiment: Activity of human ROCK2 kinase at 1 uM; method in brief: as §2
[7] = molecular target: Protein kinase C eta type (Homo sapiens) (UniProt P24723); experiment: Activity of human PKCeta kinase at 1 uM; method in brief: as §2
[8] = molecular target: Ribosomal protein S6 kinase alpha-4 (Homo sapiens) (UniProt O75676); experiment: Activity of human MSK2 kinase at 1 uM
Method in brief: (§3)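 Single-point kinase profiling: each kinase in a 226-kinase panel tested with compound at 1 μM and ATP at 10 μM in every assay, run by an external screening service.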

[9] = molecular target: SRSF protein kinase 2 (Homo sapiens) (UniProt P78362); experiment: Activity of human SRPK2 kinase at 1 uM; method in brief: as §2
[10] = test system: PC-3; experiment: Induction of apoptosis in human PC3 cells assessed as PARP cleavage at 0.25 uM after 48 hrs by Western blot method; format: functional, cell-based
[11] = molecular target: Dual specificity mitogen-activated protein kinase kinase 7 (Homo sapiens) (UniProt O14733); experiment: Activity of human MKK7-beta kinase at 1 uM
[12] = test system: MCF7; experiment: Antiproliferative activity against human MCF7 cells after 96 hrs by BrdU cell proliferation ELISA; format: functional, cell-based; details: MCF7, 96 h
Method in brief: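 BrdU incorporation proliferation assay on cultured human tumor lines; IC50 values derived from growth inhibition.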

[13] = test system: PC-3; experiment: Cell cycle arrest in human PC3 cells by accumulation at >4N phase at 1 uM after 48 hrs by flow cytometry relative to control; format: functional
[14] = test system: PC-3; experiment: Induction of apoptosis in human PC3 cells assessed as PARP cleavage at 0.25 uM after 24 hrs by Western blot method; format: functional, cell-based
[15] = molecular target: Serine/threonine-protein kinase PAK 3 (Homo sapiens) (UniProt O75914); experiment: Activity of human PAK3 kinase at 1 uM; method in brief: as §2
[16] = test system: PC-3; experiment: Induction of apoptosis in human PC3 cells assessed as PARP cleavage at 1 uM after 48 hrs by Western blot method; format: functional, cell-based
[17] = molecular target: Mitogen-activated protein kinase 1 (ERK2) (Mus musculus) (UniProt P63085); experiment: Activity of mouse MAPK2 kinase at 1 uM
[18] = molecular target: Proto-oncogene tyrosine-protein kinase ROS (Homo sapiens) (UniProt P08922); experiment: Activity of human Ros kinase at 1 uM; method in brief: as §2
[19] = molecular target: Serine/threonine-protein kinase MARK1 (Homo sapiens) (UniProt Q9P0L2); experiment: Activity of human MARK1 kinase at 1 uM; method in brief: as §3
[20] = test system: PC-3; experiment: Cell cycle arrest in human PC3 cells by accumulation at S phase at 4 uM after 24 hrs by flow cytometry relative to control; format: functional; method in brief: as §1
[21] = species on record: Homo sapiens; experiment: Activity of human PKA kinase at 1 uM; method in brief: as §2
[22] = species on record: Homo sapiens; experiment: Activity of human CDK5/p35 kinase at 1 uM
[23] = molecular target: Protein kinase C delta type (Homo sapiens) (UniProt Q05655); experiment: Activity of human PKCdelta kinase at 1 uM; method in brief: as §3
[24] = test system: PC-3; experiment: Cell cycle arrest in human PC3 cells by accumulation at >4N phase at 1 uM after 24 hrs by flow cytometry relative to control; format: functional
[25] = molecular target: Protein kinase C beta type (Homo sapiens) (UniProt P05771); experiment: Activity of human PKC-beta-2 kinase at 1 uM; method in brief: as §2
[26] = molecular target: Serine/threonine-protein kinase PAK 6 (Homo sapiens) (UniProt Q9NQU5); experiment: Activity of human PAK6 kinase at 1 uM; method in brief: as §2
[27] = molecular target: Serine/threonine-protein kinase BRSK2 (Homo sapiens) (UniProt Q8IWQ3); experiment: Activity of human BrSK2 kinase at 1 uM
[28] = test system: PC-3; experiment: Cell cycle arrest in human PC3 cells by accumulation at >4N phase at 4 uM after 24 hrs by flow cytometry relative to control; format: functional
[29] = molecular target: cAMP-dependent protein kinase catalytic subunit PRKX (Homo sapiens) (UniProt P51817); experiment: Activity of human PrKX kinase at 1 uM; method in brief: as §2
[30] = molecular target: Tyrosine-protein kinase Lyn (Mus musculus) (UniProt P25911); experiment: Activity of mouse Lyn kinase at 1 uM; method in brief: as §2
[31] = molecular target: Cyclin-dependent kinase 7/ cyclin H (Homo sapiens) (UniProt P51946+P50613); experiment: Activity of human CDK7/cyclin H/MAT1 kinase at 1 uM; format: protein-complex assay; method in brief: as §3
[32] = molecular target: RAC-beta serine/threonine-protein kinase (Homo sapiens) (UniProt P31751); experiment: Activity of human PKBbeta kinase at 1 uM; method in brief: as §2
[33] = test system: Mus musculus; experiment: Toxicity in human HCT116 cells xenografted into athymic nude NCR nu/nu mouse assessed as decrease in neutrophil count at 30 mg/kg, BID after 21 days; format: organism-based, HCT-116; parameters: dose 30 mg/kg; scale not given: the % may be the effect or the level left; details: in vivo, 504 h
Method in brief: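 Female athymic nude NCR nu/nu mice were given HCT-116 cells (1 × 10^6) s.c. in the right flank. Drug in 10% hydroxypropyl-β-cyclodextrin/5% sodium bicarbonate was given orally (QD or BID) for 21 days. Body weight loss was recorded at the end of treatment, and neutrophil counts were also followed for the BID regimen.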

[34] = test system: PC-3; experiment: Induction of apoptosis in human PC3 cells assessed as PARP cleavage at 4 uM after 48 hrs by Western blot method; format: functional, cell-based
[35] = molecular target: Tyrosine-protein kinase receptor UFO (Homo sapiens) (UniProt P30530); experiment: Inhibition of Axl kinase at 1 uM
Method in brief: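 Single-point screen within a 226-kinase panel, with compound at 1 μM and ATP at 10 μM in all assays.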

[36] = molecular target: Calcium/calmodulin-dependent protein kinase type II subunit gamma (Homo sapiens) (UniProt Q13555); experiment: Activity of human CaMK2gamma kinase at 1 uM; method in brief: as §3
[37] = molecular target: Fibroblast growth factor receptor 4 (Homo sapiens) (UniProt P22455); experiment: Activity of human FGFR4 kinase at 1 uM
[38] = molecular target: Mitogen-activated protein kinase 14 (Homo sapiens) (UniProt Q16539); experiment: Activity of human SAPK2a kinase at 1 uM
Method in brief: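 Single-concentration screen across a 226-kinase panel run by an outside provider; test compound at 1 μM with 10 μM ATP in every assay. Other conditions not detailed.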

[39] = molecular target: Calcium/calmodulin-dependent protein kinase type II subunit delta (Homo sapiens) (UniProt Q13557); experiment: Activity of human CaMK2delta kinase at 1 uM; method in brief: as §3

Fibroblast growth factor receptor 4 (Homo sapiens), sequence (P22455 22-802 limits assumed): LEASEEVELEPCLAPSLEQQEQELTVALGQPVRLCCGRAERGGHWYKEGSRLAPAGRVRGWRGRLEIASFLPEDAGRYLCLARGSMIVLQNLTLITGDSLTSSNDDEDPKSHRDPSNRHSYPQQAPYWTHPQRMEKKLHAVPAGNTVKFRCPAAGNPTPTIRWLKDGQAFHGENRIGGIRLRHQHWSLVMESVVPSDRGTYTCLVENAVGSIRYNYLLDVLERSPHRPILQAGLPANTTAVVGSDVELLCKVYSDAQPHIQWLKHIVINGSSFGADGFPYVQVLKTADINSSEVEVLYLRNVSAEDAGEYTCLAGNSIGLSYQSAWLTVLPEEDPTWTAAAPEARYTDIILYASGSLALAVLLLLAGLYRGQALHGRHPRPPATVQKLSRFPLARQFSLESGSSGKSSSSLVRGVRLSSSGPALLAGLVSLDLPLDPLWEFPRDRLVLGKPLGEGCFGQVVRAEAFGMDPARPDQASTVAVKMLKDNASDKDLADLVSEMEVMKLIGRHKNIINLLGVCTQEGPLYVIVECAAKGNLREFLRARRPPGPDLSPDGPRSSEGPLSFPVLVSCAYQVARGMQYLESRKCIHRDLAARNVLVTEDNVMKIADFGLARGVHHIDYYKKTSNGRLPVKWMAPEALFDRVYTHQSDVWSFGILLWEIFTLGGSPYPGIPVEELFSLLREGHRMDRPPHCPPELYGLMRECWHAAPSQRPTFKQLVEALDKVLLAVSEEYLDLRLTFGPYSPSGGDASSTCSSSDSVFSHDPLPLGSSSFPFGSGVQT
Serine/threonine-protein kinase MARK1 (Homo sapiens), sequence (Q9P0L2 whole entry, looked up): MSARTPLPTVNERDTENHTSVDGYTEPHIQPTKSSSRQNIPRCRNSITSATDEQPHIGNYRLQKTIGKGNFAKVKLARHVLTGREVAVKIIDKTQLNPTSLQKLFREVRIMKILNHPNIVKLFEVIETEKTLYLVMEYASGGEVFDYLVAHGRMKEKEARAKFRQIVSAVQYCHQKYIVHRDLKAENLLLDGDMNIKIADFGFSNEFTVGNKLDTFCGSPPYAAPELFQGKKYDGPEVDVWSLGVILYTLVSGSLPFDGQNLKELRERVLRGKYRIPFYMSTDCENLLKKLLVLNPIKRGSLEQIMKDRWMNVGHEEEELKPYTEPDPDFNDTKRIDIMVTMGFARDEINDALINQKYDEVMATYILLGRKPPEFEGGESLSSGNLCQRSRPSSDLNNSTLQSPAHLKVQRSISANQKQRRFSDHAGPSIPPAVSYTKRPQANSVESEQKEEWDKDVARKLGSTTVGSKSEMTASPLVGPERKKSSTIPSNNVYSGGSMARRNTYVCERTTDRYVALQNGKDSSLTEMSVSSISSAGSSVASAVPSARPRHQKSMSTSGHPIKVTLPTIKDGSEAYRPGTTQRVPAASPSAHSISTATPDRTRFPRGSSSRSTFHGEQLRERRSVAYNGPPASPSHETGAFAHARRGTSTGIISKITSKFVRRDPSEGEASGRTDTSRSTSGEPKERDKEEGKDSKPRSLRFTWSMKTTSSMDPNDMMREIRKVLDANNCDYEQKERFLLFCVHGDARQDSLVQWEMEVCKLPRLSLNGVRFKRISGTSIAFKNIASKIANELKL
Mitogen-activated protein kinase 14 (Homo sapiens), sequence (Q16539 whole entry): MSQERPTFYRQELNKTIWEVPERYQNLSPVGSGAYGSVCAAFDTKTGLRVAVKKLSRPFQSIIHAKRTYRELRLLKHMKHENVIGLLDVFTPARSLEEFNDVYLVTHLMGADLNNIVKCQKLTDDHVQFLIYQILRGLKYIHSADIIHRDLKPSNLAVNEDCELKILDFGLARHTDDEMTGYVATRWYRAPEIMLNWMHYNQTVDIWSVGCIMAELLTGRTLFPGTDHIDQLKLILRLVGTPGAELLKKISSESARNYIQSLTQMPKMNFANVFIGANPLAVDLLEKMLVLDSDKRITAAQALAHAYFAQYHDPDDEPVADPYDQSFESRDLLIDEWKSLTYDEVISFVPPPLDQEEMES
SRSF protein kinase 2 (Homo sapiens), sequence (P78362 whole entry, looked up): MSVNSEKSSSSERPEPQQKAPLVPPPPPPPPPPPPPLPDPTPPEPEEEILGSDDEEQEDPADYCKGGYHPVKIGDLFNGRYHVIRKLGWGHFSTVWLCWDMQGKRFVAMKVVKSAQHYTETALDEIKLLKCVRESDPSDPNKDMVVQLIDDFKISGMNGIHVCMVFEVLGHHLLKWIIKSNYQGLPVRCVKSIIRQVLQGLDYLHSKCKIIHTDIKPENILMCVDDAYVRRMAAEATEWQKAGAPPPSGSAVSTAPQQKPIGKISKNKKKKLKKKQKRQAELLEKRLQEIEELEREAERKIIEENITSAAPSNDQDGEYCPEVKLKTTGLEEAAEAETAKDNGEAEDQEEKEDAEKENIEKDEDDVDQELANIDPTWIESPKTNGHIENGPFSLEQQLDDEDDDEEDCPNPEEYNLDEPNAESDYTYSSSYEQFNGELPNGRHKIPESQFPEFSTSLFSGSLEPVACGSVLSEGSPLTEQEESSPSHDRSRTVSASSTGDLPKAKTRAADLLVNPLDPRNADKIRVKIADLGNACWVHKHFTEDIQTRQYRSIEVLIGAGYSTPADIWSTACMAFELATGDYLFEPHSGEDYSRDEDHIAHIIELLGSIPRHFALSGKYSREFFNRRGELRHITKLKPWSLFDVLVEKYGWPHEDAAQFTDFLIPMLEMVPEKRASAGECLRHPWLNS
Serine/threonine-protein kinase BRSK2 (Homo sapiens), sequence (Q8IWQ3 whole entry): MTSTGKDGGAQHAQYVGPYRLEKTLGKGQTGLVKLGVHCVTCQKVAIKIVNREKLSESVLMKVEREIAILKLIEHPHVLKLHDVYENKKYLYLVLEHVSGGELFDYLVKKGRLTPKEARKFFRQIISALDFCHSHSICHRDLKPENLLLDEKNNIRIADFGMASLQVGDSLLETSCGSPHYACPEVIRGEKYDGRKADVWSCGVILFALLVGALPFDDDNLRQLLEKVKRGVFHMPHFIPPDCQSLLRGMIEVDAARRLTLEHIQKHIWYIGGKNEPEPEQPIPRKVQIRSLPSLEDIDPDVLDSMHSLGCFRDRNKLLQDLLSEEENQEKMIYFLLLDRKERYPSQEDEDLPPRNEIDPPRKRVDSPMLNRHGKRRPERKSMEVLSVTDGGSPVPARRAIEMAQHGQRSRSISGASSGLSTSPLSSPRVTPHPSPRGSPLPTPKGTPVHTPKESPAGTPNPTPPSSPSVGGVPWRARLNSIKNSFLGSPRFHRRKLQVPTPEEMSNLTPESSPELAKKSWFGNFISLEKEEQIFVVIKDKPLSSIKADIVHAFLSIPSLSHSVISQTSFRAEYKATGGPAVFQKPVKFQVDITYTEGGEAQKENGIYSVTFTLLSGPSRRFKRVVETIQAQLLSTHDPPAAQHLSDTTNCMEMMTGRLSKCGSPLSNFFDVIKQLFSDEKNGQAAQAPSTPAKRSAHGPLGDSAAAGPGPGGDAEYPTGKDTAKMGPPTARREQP
MAP kinase-activated protein kinase 3 (Homo sapiens), sequence (Q16644 whole entry, looked up): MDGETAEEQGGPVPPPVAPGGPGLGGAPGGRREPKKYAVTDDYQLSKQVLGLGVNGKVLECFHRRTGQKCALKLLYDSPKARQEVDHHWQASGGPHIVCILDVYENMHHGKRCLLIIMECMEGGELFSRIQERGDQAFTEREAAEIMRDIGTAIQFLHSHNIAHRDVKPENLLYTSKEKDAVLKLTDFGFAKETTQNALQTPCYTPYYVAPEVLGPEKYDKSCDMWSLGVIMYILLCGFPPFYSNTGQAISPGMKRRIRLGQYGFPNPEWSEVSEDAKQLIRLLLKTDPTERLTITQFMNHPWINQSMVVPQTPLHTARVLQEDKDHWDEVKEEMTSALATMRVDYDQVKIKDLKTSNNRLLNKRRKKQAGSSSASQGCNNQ
Calcium/calmodulin-dependent protein kinase type II subunit gamma (Homo sapiens), sequence (Q13555 whole entry): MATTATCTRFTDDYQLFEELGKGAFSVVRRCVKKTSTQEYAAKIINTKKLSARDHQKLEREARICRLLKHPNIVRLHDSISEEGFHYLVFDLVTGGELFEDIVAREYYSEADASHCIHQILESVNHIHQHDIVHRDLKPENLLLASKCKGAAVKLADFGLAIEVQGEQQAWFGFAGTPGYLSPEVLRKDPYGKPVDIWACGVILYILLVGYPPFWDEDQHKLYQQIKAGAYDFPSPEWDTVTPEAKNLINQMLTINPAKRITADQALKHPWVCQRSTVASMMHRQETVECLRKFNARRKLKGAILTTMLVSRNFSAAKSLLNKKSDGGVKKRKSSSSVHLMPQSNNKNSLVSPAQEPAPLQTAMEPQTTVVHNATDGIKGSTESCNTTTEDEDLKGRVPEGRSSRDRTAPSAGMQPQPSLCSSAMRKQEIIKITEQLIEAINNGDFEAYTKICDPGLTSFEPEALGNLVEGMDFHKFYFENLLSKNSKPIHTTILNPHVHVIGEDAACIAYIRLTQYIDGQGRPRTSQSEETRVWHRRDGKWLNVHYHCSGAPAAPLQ
cAMP-dependent protein kinase catalytic subunit PRKX (Homo sapiens), sequence (P51817 whole entry): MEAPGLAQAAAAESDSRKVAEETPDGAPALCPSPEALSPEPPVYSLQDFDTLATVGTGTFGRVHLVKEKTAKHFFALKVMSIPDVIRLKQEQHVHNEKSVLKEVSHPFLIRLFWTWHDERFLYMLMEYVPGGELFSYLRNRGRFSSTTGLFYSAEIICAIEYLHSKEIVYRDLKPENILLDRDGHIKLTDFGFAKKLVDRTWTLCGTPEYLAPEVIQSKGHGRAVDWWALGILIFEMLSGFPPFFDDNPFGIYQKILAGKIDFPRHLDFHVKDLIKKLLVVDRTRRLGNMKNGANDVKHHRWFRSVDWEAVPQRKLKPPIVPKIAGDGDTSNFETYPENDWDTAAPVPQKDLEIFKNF
Mitogen-activated protein kinase 1 (ERK2) (Mus musculus), sequence (P63085 whole entry, looked up): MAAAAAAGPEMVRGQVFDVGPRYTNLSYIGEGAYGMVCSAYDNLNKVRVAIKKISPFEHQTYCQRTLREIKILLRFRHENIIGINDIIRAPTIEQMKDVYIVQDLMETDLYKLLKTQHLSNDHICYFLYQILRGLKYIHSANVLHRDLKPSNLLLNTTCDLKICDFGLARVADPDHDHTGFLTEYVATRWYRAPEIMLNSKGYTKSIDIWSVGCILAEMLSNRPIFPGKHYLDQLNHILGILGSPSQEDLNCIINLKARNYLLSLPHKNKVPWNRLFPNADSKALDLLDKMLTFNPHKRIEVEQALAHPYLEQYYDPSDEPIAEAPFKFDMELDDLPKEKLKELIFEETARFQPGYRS

Activity [2]: 95% | Activity [3]: 104% | Activity [4]: 104% | Activity [6]: 100% | Activity [7]: 120% | Activity [8]: 106% | Activity [9]: 87% | Activity [11]: 95% | IC50 [12]: 670 nM | Activity [15]: 94% | Activity [17]: 105% | Activity [18]: 88% | Activity [19]: 106% | Activity [21]: 100% | Activity [22]: 100% | Activity [23]: 109% | Activity [25]: 100% | Activity [26]: 108% | Activity [27]: 99% | Activity [29]: 99% | Activity [30]: 52% | Activity [31]: 105% | Activity [32]: 104% | inhibition [35]: 59% | Activity [36]: 112% | Activity [37]: 115% | Activity [38]: 105% | Activity [39]: 123%
Structure (SMILES): O=C(O)c1ccc(Nc2ncc3c(n2)-c2ccc(Cl)cc2C(c2c(F)cccc2F)=NC3)cc1 [MLN-8054]
Activity [1]: 14.9% | Activity [5]: 23% | Activity [10]: Active | Activity [13]: 7% | Activity [14]: Active | Activity [16]: Active | Activity [20]: 13.2% | Activity [24]: 3.7% | Activity [28]: 5% | Activity [33]: 73% | Activity [34]: Active
